In brackets after ≈: the same amount, converted by molar mass. Several values for one entry are separate records, joined by “and”; a condition that tells them apart may be missing. Equal entries are not always repeated.
Key:
[1] = tested on: Escherichia coli; assay: Minimum inhibitory concentration (MIC) was measured against Escherichia coli.; assay type: functional
Method in brief: (§1)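 Strains were clinical isolates from the microbiology laboratories of Cliniques Universitaires St-Luc and Hôpital Brugmann, Brussels, and were characterized there. Compounds were tested as sulfate salts, which were stable in distilled water at pH 7.0 for at least 24 h. MIC was the highest dilution giving no visible growth, expressed in mg/L of free base.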

[2] = tested on: Enterococcus faecalis; assay: Minimum inhibitory concentration (MIC) was measured against Enterococcus faecalis ATCC 29212.; assay type: functional
[3] = tested on: Staphylococcus aureus; assay: Minimum inhibitory concentration (MIC) was measured against Staphylococcus aureus.; assay type: functional; method in brief: as §1
[4] = tested on: Pseudomonas aeruginosa; assay: Minimum inhibitory concentration (MIC) was measured against Pseudomonas aeruginosa ATCC 27853.; assay type: functional
[5] = tested on: Staphylococcus aureus; assay: microbe, parasite or virus in culture; conditions: ATCC 25923
[6] = tested on: Citrobacter freundii; assay: Minimum inhibitory concentration (MIC) was measured against Citrobacter freundii.; assay type: functional; method in brief: as §1
[7] = tested on: Pseudomonas aeruginosa; assay: Minimum inhibitory concentration (MIC) was measured against Pseudomonas aeruginosa.; assay type: functional; method in brief: as §1
[8] = tested on: Enterobacter cloacae; assay: Minimum inhibitory concentration (MIC) was measured against Enterobacter cloacae.; assay type: functional; method in brief: as §1
[9] = tested on: Acinetobacter baumannii; assay: Minimum inhibitory concentration (MIC) was measured against Acinetobacter baumanni ATCC 19606.; assay type: functional
Method in brief: (§2)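 Strains from ATCC; compounds tested as sulfate salts (stable ≥24 h in water at pH 7.0). MIC taken as highest dilution with no visible bacterial growth, expressed in mg/L of free base.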

[10] = tested on: Escherichia coli; assay: Minimum inhibitory concentration (MIC) was measured against Escherichia coli ATCC 25922.; assay type: functional
[11] = tested on: Acinetobacter lwoffii; assay: microbe, parasite or virus in culture; conditions: ATCC 17986
[12] = tested on: Serratia marcescens; assay: Minimum inhibitory concentration measured against Serratia marcescens; assay type: functional; method in brief: as §1
[13] = tested on: Escherichia coli; assay: Minimum inhibitory concentration (MIC) was measured against Escherichia coli ATCC 35218.; assay type: functional; method in brief: as §2
[14] = target: T1, Phospholipase A1 member A (Rattus norvegicus, UniProt P97535); assay: IC50 was measured as concentration causing 50% inhibition of lysosomal phospholipase A1 activity.
T1 sequence (P97535 whole entry): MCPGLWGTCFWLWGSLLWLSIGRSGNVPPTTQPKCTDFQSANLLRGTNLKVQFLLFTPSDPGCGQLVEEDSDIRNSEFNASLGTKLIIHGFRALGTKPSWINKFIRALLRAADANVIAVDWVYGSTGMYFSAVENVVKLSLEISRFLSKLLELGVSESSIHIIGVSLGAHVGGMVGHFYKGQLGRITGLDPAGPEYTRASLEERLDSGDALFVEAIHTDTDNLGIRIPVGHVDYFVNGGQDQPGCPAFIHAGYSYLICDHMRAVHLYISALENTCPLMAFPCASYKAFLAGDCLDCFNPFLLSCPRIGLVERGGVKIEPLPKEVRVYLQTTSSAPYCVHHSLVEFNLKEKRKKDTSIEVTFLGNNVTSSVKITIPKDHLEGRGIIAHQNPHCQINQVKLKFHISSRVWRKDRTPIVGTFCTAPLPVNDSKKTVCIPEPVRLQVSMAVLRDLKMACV

[15] = Pseudomonas aeruginosa, read-out: MIC
[16] = Enterobacter cloacae, read-out: MIC
[17] = Serratia marcescens, read-out: MIC

Compound | MIC [1] | MIC [2] | MIC [3] | MIC [4] | MIC [5] | MIC [6] | MIC [7, 15] | MIC [8] | MIC [8, 16] | MIC [9] | MIC [10] | MIC [11] | MIC [12] | MIC [12, 17] | MIC [13] | MIC [7] | IC50 [14]
CC(N)C(=O)NC1CC(N)C(OC2OC(CN)C(O)C(O)C2O)C(O)C1OC1OC(CO)C(O)C(N)C1O (stereo not given) | > 128 µg/mL | > 128 µg/mL | > 128 µg/mL | > 128 µg/mL | 16 µg/mL (≈ 28.8 µM) | 64 µg/mL (≈ 115 µM) | > 128 µg/mL | >128 µg/mL | 64 µg/mL (≈ 115 µM) | 128 µg/mL (≈ 230 µM) | 128 µg/mL (≈ 230 µM) | > 128 µg/mL | >128 mg/L | 128 mg/L (≈ 230 µM) | 64 µg/mL (≈ 115 µM) |  | 
CCNC1CC(N)C(OC2OC(CNC(=O)C(C)N)=CCC2N)C(O)C1OC1OCC(C)(O)C(NC)C1O (stereo not given) | > 128 µg/mL | 128 µg/mL (≈ 234 µM) | > 128 µg/mL | > 128 µg/mL | 32 µg/mL (≈ 58.5 µM) | 32 µg/mL (≈ 58.5 µM) | > 128 µg/mL |  | > 128 µg/mL | > 128 µg/mL | 128 µg/mL (≈ 234 µM) | 128 µg/mL (≈ 234 µM) | >128 mg/L | 128 mg/L (≈ 234 µM) | 32 µg/mL (≈ 58.5 µM) |  | 
NCC[C@H](O)C(=O)N[C@@H]1C[C@H](N)[C@@H](O[C@H]2O[C@H](CN)[C@@H](O)[C@H](O)[C@H]2O)[C@H](O)[C@H]1O[C@H]1O[C@H](CO)[C@@H](O)[C@H](N)[C@H]1O [AMIKACIN] | 128 µg/mL (≈ 219 µM) | 64 µg/mL (≈ 109 µM) | 32 µg/mL (≈ 54.6 µM) | 32 µg/mL (≈ 54.6 µM) | 4 µg/mL (≈ 6.83 µM) | 4 µg/mL (≈ 6.83 µM) | 64 µg/mL (≈ 109 µM) |  |  | 16 µg/mL (≈ 27.3 µM) | 8 µg/mL (≈ 13.7 µM) | 32 µg/mL (≈ 54.6 µM) |  |  | 2 µg/mL (≈ 3.42 µM) | 64 µg/mL (≈ 109 µM) | 
CN[C@@H]1[C@@H](O)[C@@H](O[C@@H]2[C@@H](O)[C@H](O[C@H]3O[C@H](CN)[C@@H](O)[C@H](O)[C@H]3O)[C@@H](N)C[C@H]2NC(=O)[C@@H](O)CN)OC[C@]1(C)O [ISEPAMICIN] | 32 µg/mL (≈ 56.2 µM) | 64 µg/mL (≈ 112 µM) | 2 µg/mL (≈ 3.51 µM) | 16 µg/mL (≈ 28.1 µM) | 4 µg/mL (≈ 7.02 µM) | 4 µg/mL (≈ 7.02 µM) | 64 µg/mL (≈ 112 µM) | 8 µg/mL (≈ 14 µM) | 4 µg/mL (≈ 7.02 µM) | 32 µg/mL (≈ 56.2 µM) | 8 µg/mL (≈ 14 µM) | 16 µg/mL (≈ 28.1 µM) |  |  | 2 µg/mL (≈ 3.51 µM) | 64 µg/mL (≈ 112 µM) | 
NC[C@H]1O[C@H](O[C@H]2[C@H](O)[C@@H](O[C@H]3O[C@H](CO)[C@@H](O)[C@H](N)[C@H]3O)[C@H](N)C[C@@H]2N)[C@H](O)[C@@H](O)[C@@H]1O [KANAMYCIN] | > 128 µg/mL | 32 µg/mL (≈ 66 µM) | > 128 µg/mL | > 128 µg/mL | 1 µg/mL (≈ 2.06 µM) | 4 µg/mL (≈ 8.26 µM) | > 128 µg/mL |  |  | 4 µg/mL (≈ 8.26 µM) | 8 µg/mL (≈ 16.5 µM) | 16 µg/mL (≈ 33 µM) |  |  | 2 µg/mL (≈ 4.13 µM) |  | 
CCN[C@@H]1C[C@H](N)[C@@H](O[C@H]2OC(CN)=CC[C@H]2N)[C@H](O)[C@H]1O[C@H]1OC[C@](C)(O)[C@H](NC)[C@H]1O [NETILMICIN] | > 128 µg/mL | 4 µg/mL (≈ 8.41 µM) | 8 µg/mL (≈ 16.8 µM) | 8 µg/mL (≈ 16.8 µM) | 0.25 µg/mL (≈ 0.526 µM) | 0.25 µg/mL (≈ 0.526 µM) | 64 µg/mL (≈ 135 µM) |  |  | 32 µg/mL (≈ 67.3 µM) | 1 µg/mL (≈ 2.1 µM) | 32 µg/mL (≈ 67.3 µM) |  |  | 0.5 µg/mL (≈ 1.05 µM) | >128 µg/mL | 
GENTAMICIN [listing 1 of 2 here] |  |  |  |  |  |  |  |  |  |  |  |  |  |  |  |  | 45 µg/mL
GENTAMICIN [listing 2 of 2 here] | 16 µg/mL | 16 µg/mL | > 128 µg/mL | 8 µg/mL |  | 1 µg/mL |  | 32 µg/mL |  | 32 µg/mL | 4 µg/mL |  | 4 µg/mL (2×) and 8 µg/mL (2×) |  | 1 µg/mL | 64 µg/mL and > 128 µg/mL | 

From ChEMBL document CHEMBL1128666, “Synthesis and antimicrobial and toxicological studies of amino acid and peptide derivatives of kanamycin A and netilmicin” (J Med Chem, 1995)
